Data from ChEMBL document CHEMBL1148162, “Structures of sesquiterpene polyol esters from Celastrus stephanotiifolius with potential tumor-promotion inhibitor activity” (J Nat Prod, 1993).

Tests used:
Format in all cases: cell-based
Raji [1] = assay: Inhibition of 12-O-tetradecanoylphorbol-13-acetate induced EBV-early antigen activation in human Raji cells assessed as EA activation at 1000 molar ratio relative to TPA; set-up: scale not given: the % may be the effect or the level left; details: human gammaherpesvirus 4
Summary of the method: (§1)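 Raji cells stimulated with TPA at 20 ng/ml (32 pM/ml) in the presence of test compound at 10, 100, 500 or 1000 mol ratio to TPA. EBV early antigen activation is reported as a percentage of the TPA-only positive control (100%).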

Raji [2] = assay: Inhibition of 12-O-tetradecanoylphorbol-13-acetate induced EBV-early antigen activation in human Raji cells assessed as EA activation at 500 molar ratio relative to TPA; set-up: scale not given: the % may be the effect or the level left; details: human gammaherpesvirus 4; summary of the method: as §1
Raji [3] = assay: Inhibition of 12-O-tetradecanoylphorbol-13-acetate induced EBV-early antigen activation in human Raji cells assessed as EA activation at 100 molar ratio relative to TPA; set-up: scale not given: the % may be the effect or the level left; details: human gammaherpesvirus 4; summary of the method: as §1
Raji [4] = assay: Inhibition of 12-O-tetradecanoylphorbol-13-acetate induced EBV-early antigen activation in human Raji cells assessed as EA activation at 10 molar ratio relative to TPA; set-up: scale not given: the % may be the effect or the level left; details: human gammaherpesvirus 4; summary of the method: as §1
[5] = Cytotoxicity against human Raji cells assessed as cell viability at 1000 molar ratio; details: read-out: Activity
Summary of the method: (§2)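 Raji cell viability was recorded in the same TPA-induced EBV-EA assay (TPA 20 ng/ml, 32 pM/ml), with compound at 10, 100, 500 or 1000 mol ratio to TPA. Viability is reported as a percentage.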

[6] = Cytotoxicity against human Raji cells assessed as cell viability at 500 molar ratio; details: read-out: Activity; summary of the method: as §2
[7] = Cytotoxicity against human Raji cells assessed as cell viability at 100 molar ratio; details: read-out: Activity; summary of the method: as §2
[8] = Cytotoxicity against human Raji cells assessed as cell viability at 10 molar ratio; details: read-out: Activity; summary of the method: as §2

Structure (SMILES): CC(=O)O[C@@H]1[C@H]2[C@@H](O)[C@@H](OC(=O)c3ccccc3)[C@]3(C)[C@@H](OC(=O)c4ccccc4)CC[C@@H](C)[C@@]13OC2(C)C
- Activity (Raji [1]): 0%
- Activity (Raji [2]): 39.3%
- Activity (Raji [3]): 81.1%
- Activity (Raji [4]): 100%
- viability at 1000 molar ratio [5]: 60%
- viability at 500 molar ratio [6]: > 80%
- viability at 100 molar ratio [7]: > 80%
- viability at 10 molar ratio [8]: > 80%

Structure (SMILES): CC(=O)O[C@H]1C[C@@H](C)[C@]23OC(C)(C)[C@H](C[C@H](OC(=O)c4ccccc4)[C@]2(C)[C@H]1OC(C)=O)[C@H]3OC(C)=O
- Activity (Raji [1]): 34.2%
- Activity (Raji [2]): 65.9%
- Activity (Raji [3]): 92.9%
- Activity (Raji [4]): 100%
- viability at 1000 molar ratio [5]: 70%
- viability at 500 molar ratio [6]: > 80%
- viability at 100 molar ratio [7]: > 80%
- viability at 10 molar ratio [8]: > 80%

Structure (SMILES): CC(=O)O[C@H]1C[C@@H](C)[C@@]23C[C@@H](C[C@H](OC(=O)/C=C/c4ccccc4)[C@]2(C)[C@H]1O)C(C)(C)O3
- Activity (Raji [1]): 0%
- Activity (Raji [2]): 41.6%
- Activity (Raji [3]): 86.4%
- Activity (Raji [4]): 100%
- viability at 1000 molar ratio [5]: 70%
- viability at 500 molar ratio [6]: > 80%
- viability at 100 molar ratio [7]: > 80%
- viability at 10 molar ratio [8]: > 80%

Structure (SMILES): CC(=O)O[C@H]1CC[C@@H](C)[C@]23OC(C)(C)[C@H](C[C@H](OC(=O)c4ccccc4)[C@]12C)[C@H]3OC(C)=O
- Activity (Raji [1]): 26.2%
- Activity (Raji [2]): 47.9%
- Activity (Raji [3]): 92.1%
- Activity (Raji [4]): 100%
- viability at 1000 molar ratio [5]: 70%
- viability at 500 molar ratio [6]: > 80%
- viability at 100 molar ratio [7]: > 80%
- viability at 10 molar ratio [8]: > 80%

Structure (SMILES): CC(=O)O[C@@H]1[C@@H]2[C@@H](OC(C)=O)[C@]3(OC2(C)C)[C@H](C)CC[C@H](OC(C)=O)[C@@]3(C)[C@H]1OC(=O)c1ccccc1
- Activity (Raji [1]): 15.3%
- Activity (Raji [2]): 52.8%
- Activity (Raji [3]): 90.6%
- Activity (Raji [4]): 100%
- viability at 1000 molar ratio [5]: 70%
- viability at 500 molar ratio [6]: > 80%
- viability at 100 molar ratio [7]: > 80%
- viability at 10 molar ratio [8]: > 80%

Structure (SMILES): CC(=O)O[C@H]1C[C@@H](C)[C@@]23C[C@@H](C[C@H](OC(=O)/C=C/c4ccccc4)[C@]2(C)[C@H]1OC(C)=O)C(C)(C)O3
- Activity (Raji [1]): 25.6%
- Activity (Raji [2]): 63.1%
- Activity (Raji [3]): 89.4%
- Activity (Raji [4]): 100%
- viability at 1000 molar ratio [5]: 70%
- viability at 500 molar ratio [6]: > 80%
- viability at 100 molar ratio [7]: > 80%
- viability at 10 molar ratio [8]: > 80%

Structure (SMILES): CC(=O)O[C@H]1CC[C@@H](C)[C@]23OC(C)(C)[C@H](C[C@H](OC(=O)c4ccccc4)[C@]12C)[C@H]3OC(=O)c1ccccc1
- Activity (Raji [1]): 53.6%
- Activity (Raji [2]): 84.6%
- Activity (Raji [3]): 100%
- Activity (Raji [4]): 100%
- viability at 1000 molar ratio [5]: 70%
- viability at 500 molar ratio [6]: > 80%
- viability at 100 molar ratio [7]: > 80%
- viability at 10 molar ratio [8]: > 80%
